In ChEMBL document CHEMBL1145630, “Antidiabetic activity of N-(6-substituted-1,3-benzothiazol-2-yl)benzenesulfonamides” (2008) one finds inhibition and Activity data, which are given here for nine compounds.

The target in assay [1] is 11-beta-hydroxysteroid dehydrogenase 1 (Homo sapiens) (UniProt P28845). Kind of assay: Inhibition of human 11beta-HSD1 expressed in HEK293 cells at 10 uM by scintillation proximity assay. It is filed as cell-based. In short, it runs like this:
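Cell-based scintillation proximity assay in HEK293 cells stably transfected with full-length human hsd11b1, grown in DMEM. Compounds were added at 1% final DMSO with 20 nM tritiated cortisone (final), 2 h at 37 °C. Medium was mixed with anti-mouse YSi SPA beads and anti-cortisol antibody in Tris-HCl pH 7.0 buffer, 2 h at room temperature. Inhibition was calculated against an uninhibited control.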
(SPA uses beads or plates that emit light when radiolabelled molecules are held near them.)

Assay [2] deals with Rattus norvegicus. Description: Antidiabetic effect in streptozo-nicotinamide rat model of diabetes assessed as change in blood glucose level at 100 mg/kg, po after 1 hr relative to control. It counts as functional. In short, it runs like this: (§1)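 Type 2 diabetes was induced in overnight-fasted rats with i.p. streptozotocin 65 mg/kg, given 15 min after i.p. nicotinamide 110 mg/kg. Rats with glucose above 250 mg/dL at 72 h were used, n = 5 per group. Compounds were suspended in 1% Tween 80 and given orally. Controls received vehicle; glibenclamide 5 mg/kg was the reference. Caudal-vein glucose was read by glucose-oxidase glucometer at 0, 1, 3, 5 and 7 h.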

The test system of assay [3] is Rattus norvegicus. Description: Antidiabetic effect in streptozo-nicotinamide rat model of diabetes assessed as change in blood glucose level at 100 mg/kg, po after 3 hrs relative to control. It is filed as functional. In short, it runs like this:
as §1

In assay [4] the test system is Rattus norvegicus. Kind of assay: Antidiabetic effect in streptozo-nicotinamide rat model of diabetes assessed as change in blood glucose level at 100 mg/kg, po after 5 hrs relative to control. It counts as functional. Summed up: as §1
The subject of assay [5] is Rattus norvegicus. Description: Antidiabetic effect in streptozo-nicotinamide rat model of diabetes assessed as change in blood glucose level at 100 mg/kg, po after 7 hrs relative to control. It is filed as functional. Summed up: as §1

11-beta-hydroxysteroid dehydrogenase 1 (Homo sapiens), sequence (P28845 whole entry, looked up): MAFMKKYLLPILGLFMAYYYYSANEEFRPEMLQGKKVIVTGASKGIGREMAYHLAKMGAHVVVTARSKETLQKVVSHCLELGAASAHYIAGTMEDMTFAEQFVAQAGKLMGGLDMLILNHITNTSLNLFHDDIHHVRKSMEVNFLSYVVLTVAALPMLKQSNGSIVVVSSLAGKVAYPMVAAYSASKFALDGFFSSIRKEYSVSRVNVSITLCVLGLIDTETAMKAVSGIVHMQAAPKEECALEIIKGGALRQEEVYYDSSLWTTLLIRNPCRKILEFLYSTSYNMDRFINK

The inhibition is how much of the control response was suppressed. A high value points to strong suppression. The compound `Cc1ccc2nc(NS(=O)(=O)c3ccc([N+](=O)[O-])cc3)sc2c1` registered an inhibition in assay [1] of 11.1%.
Take `COc1ccc(S(=O)(=O)Nc2nc3ccc([N+](=O)[O-])cc3s2)cc1`: the inhibition in assay [1] came out at 25.6%. Further, the Activity came to 77.1% with Rattus norvegicus [2], 49% in the assay on Rattus norvegicus [3], 19.1% in the assay on Rattus norvegicus [4] and 29% with Rattus norvegicus [5].
In assay [1], `Cc1ccc2nc(NS(=O)(=O)c3ccc(Cl)cc3)sc2c1` showed an inhibition of 27.2%. Also, the Activity with Rattus norvegicus [2] stood at 34%; in the assay on Rattus norvegicus [3] it was 36.1%; in the assay with Rattus norvegicus [4], 12.2%; in the assay with Rattus norvegicus [5], 21.4%.
Taken in the same sequence, the figures for `COc1ccc2nc(NS(=O)(=O)c3ccccc3)sc2c1` were 37.6%, 78.1%, 62.9%, 31.5% and 53.2%.
In turn, `CC(=O)Nc1ccc(S(=O)(=O)Nc2nc3ccc([N+](=O)[O-])cc3s2)cc1` showed an inhibition in assay [1] of 7.69%. Further, the Activity was determined as 37.2% in the assay on Rattus norvegicus [2], 11.8% with Rattus norvegicus [3], 4% in the assay on Rattus norvegicus [4] and 30% in the assay with Rattus norvegicus [5].
Take `COc1ccc(Cl)cc1C(=O)NCCc1ccc(S(=O)(=O)NC(=O)NC2CCCCC2)cc1` [GLYBURIDE]: the Activity worked out at 78% in the assay on Rattus norvegicus [2], 32.6% in the assay with Rattus norvegicus [3], 51.5% in the assay with Rattus norvegicus [4] and 55.4% in the assay on Rattus norvegicus [5].
Turning to `CCOc1ccc2nc(NS(=O)(=O)c3ccc([N+](=O)[O-])cc3)sc2c1`, the inhibition in assay [1] was 15.5%.
On to `COc1ccc2nc(NS(=O)(=O)c3ccc([N+](=O)[O-])cc3)sc2c1`, for which the inhibition in assay [1] was 53.3%. Besides, the Activity with Rattus norvegicus [2] was found to be 69.7%; in the assay on Rattus norvegicus [3], 42.5%; with Rattus norvegicus [4], 18.1%; in the assay with Rattus norvegicus [5], 27.8%.
As to `CCOc1ccc2nc(NS(=O)(=O)c3ccc(C)cc3)sc2c1`, the inhibition in assay [1] came out at 16.4%.
